Test [1] has as its target T1, 5-hydroxytryptamine receptor 7 (Homo sapiens, UniProt P34969). Description: Binding affinity towards cloned human 5-hydroxytryptamine 7 receptor expressed in HEK 293 cells using [3H]5-CT. It is filed as cell-based, HEK293. In outline: (§1)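 Radioligand displacement binding on the receptor source and radioligand named in each line. Each value is the mean of at least two determinations, and every determination lay within 0.2 log unit of that mean.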

For test [2], the target named is T2, 5-hydroxytryptamine receptor 1A (Homo sapiens, UniProt P08908).
T2 sequence (P08908 whole entry): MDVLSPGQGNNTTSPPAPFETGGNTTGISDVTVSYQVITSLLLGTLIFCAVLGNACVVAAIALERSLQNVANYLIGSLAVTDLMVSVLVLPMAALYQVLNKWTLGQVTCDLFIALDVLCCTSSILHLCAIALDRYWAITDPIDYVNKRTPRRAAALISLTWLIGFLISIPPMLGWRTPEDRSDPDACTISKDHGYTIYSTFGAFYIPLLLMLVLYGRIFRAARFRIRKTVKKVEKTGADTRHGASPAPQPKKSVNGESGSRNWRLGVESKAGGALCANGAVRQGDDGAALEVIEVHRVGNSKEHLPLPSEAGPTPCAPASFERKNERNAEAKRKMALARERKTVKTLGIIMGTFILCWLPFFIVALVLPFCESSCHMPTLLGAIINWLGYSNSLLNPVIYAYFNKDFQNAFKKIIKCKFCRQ
Nature of the test: The compound was tested for its binding affinity towards cloned human 5-hydroxytryptamine 1A receptor in HEK 293 cells using [3H]8-OH-DPAT. It is filed as cell-based, HEK293. In outline: as §1

The target of test [3] is 5-hydroxytryptamine receptor 1B (Homo sapiens, UniProt P28222). Nature of the test: The compound was tested for its binding affinity towards cloned human 5-hydroxytryptamine 1B receptor in CHO cells using [3H]5-HT. It is filed as cell-based. In outline: (§2)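 Radioligand displacement on cloned human receptors expressed in the host cell line listed in each line. Values are the mean of at least two determinations, each within 0.2 log unit of the mean.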
5-hydroxytryptamine receptor 1B, sequence (P28222 whole entry): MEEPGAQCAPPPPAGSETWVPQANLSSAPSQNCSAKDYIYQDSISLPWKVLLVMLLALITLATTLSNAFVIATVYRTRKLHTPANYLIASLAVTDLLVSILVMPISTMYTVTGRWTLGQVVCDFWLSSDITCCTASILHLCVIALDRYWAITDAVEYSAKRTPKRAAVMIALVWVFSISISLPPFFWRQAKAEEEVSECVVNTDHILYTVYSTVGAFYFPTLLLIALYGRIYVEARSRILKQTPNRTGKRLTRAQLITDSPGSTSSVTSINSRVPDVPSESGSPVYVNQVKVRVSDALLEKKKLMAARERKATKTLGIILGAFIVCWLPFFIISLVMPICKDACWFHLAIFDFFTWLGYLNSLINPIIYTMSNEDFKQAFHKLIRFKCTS

The target of test [4] is 5-hydroxytryptamine receptor 1D (Homo sapiens, UniProt P28221). Description: The compound was tested for its binding affinity towards cloned human 5-hydroxytryptamine 1D receptor in CHO cells using [3H]5-HT. It is filed as cell-based. The method in brief: as §2
5-hydroxytryptamine receptor 1D, sequence (P28221 whole entry): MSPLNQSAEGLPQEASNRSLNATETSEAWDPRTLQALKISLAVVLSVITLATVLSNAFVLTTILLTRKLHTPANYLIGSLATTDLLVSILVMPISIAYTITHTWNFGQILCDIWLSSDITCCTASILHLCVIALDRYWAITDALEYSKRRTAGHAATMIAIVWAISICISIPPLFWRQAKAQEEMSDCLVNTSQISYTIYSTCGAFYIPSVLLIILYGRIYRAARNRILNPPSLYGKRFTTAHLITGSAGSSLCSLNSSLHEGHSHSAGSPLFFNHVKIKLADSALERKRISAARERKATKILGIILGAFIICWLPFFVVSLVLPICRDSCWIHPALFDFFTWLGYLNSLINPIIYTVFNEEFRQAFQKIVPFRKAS
For test [5], the target named is 5-hydroxytryptamine receptor 1E (Homo sapiens, UniProt P28566). Nature of the test: The compound was tested for its binding affinity towards cloned human 5-hydroxytryptamine 1E receptor in CHO cells using [3H]5-HT. It counts as cell-based. In outline: as §2
5-hydroxytryptamine receptor 1E, sequence (P28566 whole entry): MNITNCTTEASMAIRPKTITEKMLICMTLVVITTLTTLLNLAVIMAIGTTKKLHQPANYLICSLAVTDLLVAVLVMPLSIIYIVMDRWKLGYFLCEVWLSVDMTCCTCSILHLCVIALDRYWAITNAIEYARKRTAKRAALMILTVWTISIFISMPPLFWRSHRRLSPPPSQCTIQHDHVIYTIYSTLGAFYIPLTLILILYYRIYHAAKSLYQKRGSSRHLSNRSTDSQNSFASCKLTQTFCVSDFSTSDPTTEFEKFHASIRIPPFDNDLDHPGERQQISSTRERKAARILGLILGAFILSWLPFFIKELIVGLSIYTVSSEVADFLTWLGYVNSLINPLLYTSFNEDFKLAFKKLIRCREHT
Test [6] addresses 5-hydroxytryptamine receptor 2A (Homo sapiens, UniProt P28223). Nature of the test: The compound was tested for its binding affinity towards cloned human 5-hydroxytryptamine 2A receptor in HEK293 cells using [3H]-ketanserin. It counts as cell-based. In outline:
as §2

For test [7], the target named is T3, 5-hydroxytryptamine receptor 1F (Homo sapiens, UniProt P30939).
T3 sequence (P30939 whole entry): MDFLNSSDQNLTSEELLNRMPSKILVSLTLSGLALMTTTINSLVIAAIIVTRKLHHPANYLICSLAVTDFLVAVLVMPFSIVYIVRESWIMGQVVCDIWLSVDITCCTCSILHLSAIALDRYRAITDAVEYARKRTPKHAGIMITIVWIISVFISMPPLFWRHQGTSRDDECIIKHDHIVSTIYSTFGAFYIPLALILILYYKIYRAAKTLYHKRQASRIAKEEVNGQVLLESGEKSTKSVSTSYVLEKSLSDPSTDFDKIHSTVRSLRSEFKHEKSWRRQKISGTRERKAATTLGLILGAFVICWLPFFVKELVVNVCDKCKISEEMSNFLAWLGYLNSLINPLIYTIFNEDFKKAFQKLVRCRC
Description: The compound was tested for its binding affinity towards cloned human 5-hydroxytryptamine 1F receptor in CHO cells using [3H]5-HT. It counts as cell-based. In outline:
as §1

The target of test [8] is 5-hydroxytryptamine receptor 2B (Homo sapiens, UniProt P41595). Nature of the test: The compound was tested for its binding affinity towards cloned human 5-hydroxytryptamine 2B receptors in HEK293 cells using [3H]5-HT. It is filed as cell-based. The method in brief: (§3)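 Radioligand displacement binding on cloned human receptors expressed in HEK 293 cells: 5-HT2B labelled with [3H]-5-HT, 5-HT7 labelled with [3H]-5-CT. Each value is the mean of at least two determinations, each within 0.2 log unit of the mean.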
5-hydroxytryptamine receptor 2B, sequence (P41595 whole entry): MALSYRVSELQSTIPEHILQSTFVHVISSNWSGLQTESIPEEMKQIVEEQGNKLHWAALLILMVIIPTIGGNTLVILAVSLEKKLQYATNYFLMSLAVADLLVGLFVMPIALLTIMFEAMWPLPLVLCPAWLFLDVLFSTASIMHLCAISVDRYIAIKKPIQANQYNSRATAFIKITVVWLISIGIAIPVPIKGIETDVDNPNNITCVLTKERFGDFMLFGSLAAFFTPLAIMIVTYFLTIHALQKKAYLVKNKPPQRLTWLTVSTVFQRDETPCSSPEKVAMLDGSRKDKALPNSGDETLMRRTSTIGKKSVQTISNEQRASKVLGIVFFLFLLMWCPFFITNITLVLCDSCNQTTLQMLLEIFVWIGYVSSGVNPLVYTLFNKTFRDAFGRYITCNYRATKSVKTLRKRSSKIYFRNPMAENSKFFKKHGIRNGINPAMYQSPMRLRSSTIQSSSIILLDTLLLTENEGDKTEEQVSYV

Test [9] addresses T4, 5-hydroxytryptamine receptor 2C (Homo sapiens, UniProt P28335).
T4 sequence (P28335 whole entry): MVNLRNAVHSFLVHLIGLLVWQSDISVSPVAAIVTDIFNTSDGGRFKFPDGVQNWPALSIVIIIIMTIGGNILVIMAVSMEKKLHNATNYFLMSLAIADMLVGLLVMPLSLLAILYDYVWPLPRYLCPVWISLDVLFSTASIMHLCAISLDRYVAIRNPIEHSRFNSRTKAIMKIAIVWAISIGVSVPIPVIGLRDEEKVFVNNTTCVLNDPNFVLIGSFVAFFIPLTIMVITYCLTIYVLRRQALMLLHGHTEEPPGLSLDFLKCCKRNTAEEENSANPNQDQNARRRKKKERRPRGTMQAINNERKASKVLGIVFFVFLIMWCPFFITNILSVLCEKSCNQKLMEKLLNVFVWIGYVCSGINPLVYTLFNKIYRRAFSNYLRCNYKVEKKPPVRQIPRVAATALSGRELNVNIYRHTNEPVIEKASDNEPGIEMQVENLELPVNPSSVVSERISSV
Nature of the test: The compound was tested for its binding affinity towards cloned human 5-hydroxytryptamine 2C receptor in HEK293 cells using [3H]mesulergine. It counts as cell-based. The method in brief:
as §1

Test [10] concerns the target T1, 5-hydroxytryptamine receptor 7. Description: The compound was tested for its binding affinity towards cloned human 5-hydroxytryptamine 7 receptor in HEK 293 cells using [3H]5-CT. It is filed as cell-based, HEK293. In outline: as §3
In test [11] the target is 5-hydroxytryptamine receptor 6 (Homo sapiens, UniProt P50406). Nature of the test: The compound was tested for its binding affinity towards cloned human 5-hydroxytryptamine 6 receptor in HeLa cells using […]. It counts as cell-based. The method in brief: as §2
5-hydroxytryptamine receptor 6, sequence (P50406 whole entry): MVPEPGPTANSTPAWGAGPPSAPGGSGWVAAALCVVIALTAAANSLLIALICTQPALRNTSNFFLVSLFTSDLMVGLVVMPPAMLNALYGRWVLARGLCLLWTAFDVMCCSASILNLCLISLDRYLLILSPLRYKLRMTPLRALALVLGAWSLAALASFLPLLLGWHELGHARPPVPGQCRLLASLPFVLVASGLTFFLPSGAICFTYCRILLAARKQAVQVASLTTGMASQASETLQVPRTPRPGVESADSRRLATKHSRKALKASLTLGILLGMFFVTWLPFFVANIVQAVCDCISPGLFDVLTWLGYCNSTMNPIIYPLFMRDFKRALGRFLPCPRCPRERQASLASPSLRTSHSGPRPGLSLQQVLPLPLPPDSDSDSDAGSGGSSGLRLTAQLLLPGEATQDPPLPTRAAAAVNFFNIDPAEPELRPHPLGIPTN
In the next test the target is D(2) dopamine receptor (Homo sapiens, UniProt P14416). Nature of the test: The compound was tested for its binding affinity towards cloned human Dopamine receptor D2 in CHO cells using [125I]iodosulpiride. It counts as cell-based.
D(2) dopamine receptor, sequence (P14416 whole entry): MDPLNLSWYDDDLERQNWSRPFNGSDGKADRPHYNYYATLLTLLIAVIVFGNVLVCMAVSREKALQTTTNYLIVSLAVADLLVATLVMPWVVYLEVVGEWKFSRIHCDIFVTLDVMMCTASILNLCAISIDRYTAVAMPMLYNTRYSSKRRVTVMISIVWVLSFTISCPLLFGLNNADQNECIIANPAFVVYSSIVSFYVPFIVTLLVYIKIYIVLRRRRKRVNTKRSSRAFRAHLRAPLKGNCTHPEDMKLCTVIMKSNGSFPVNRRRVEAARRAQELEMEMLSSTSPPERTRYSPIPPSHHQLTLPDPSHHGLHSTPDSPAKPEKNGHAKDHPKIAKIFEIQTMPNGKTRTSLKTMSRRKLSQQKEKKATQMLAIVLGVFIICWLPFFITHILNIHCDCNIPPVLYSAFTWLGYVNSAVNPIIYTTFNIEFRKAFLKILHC
In another test the target is D(3) dopamine receptor (Homo sapiens, UniProt P35462). Description: The compound was tested for its binding affinity towards cloned human Dopamine receptor D3 in CHO cells using [125I]iodosulpiride. It counts as cell-based.
D(3) dopamine receptor, sequence (P35462 whole entry): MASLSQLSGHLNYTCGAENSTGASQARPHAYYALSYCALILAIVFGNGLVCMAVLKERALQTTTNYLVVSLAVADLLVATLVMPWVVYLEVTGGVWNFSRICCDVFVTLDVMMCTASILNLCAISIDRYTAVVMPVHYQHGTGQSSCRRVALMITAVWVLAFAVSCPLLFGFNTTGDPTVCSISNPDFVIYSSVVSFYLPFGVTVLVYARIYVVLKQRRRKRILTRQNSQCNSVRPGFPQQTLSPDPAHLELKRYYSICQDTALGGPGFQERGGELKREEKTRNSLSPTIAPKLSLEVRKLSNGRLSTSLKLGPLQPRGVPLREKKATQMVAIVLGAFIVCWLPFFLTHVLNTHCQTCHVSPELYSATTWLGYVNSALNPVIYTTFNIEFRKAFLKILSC
Test [12] addresses T5, Alpha-1B adrenergic receptor (Homo sapiens, UniProt P35368).
T5 sequence (P35368 whole entry): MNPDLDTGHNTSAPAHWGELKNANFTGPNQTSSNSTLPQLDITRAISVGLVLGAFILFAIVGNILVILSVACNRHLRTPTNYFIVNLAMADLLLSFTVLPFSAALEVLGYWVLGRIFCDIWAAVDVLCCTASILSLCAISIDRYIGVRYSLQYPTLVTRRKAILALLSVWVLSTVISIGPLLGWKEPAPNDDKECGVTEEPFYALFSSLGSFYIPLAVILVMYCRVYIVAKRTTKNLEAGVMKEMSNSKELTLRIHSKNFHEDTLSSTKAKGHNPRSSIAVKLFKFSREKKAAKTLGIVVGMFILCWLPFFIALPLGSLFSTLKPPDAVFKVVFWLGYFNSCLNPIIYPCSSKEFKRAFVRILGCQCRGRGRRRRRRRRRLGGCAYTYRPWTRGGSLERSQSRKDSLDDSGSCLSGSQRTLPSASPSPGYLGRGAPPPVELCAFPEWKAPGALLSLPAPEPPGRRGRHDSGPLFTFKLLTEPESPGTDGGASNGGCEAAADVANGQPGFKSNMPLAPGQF
Description: The compound was tested for its binding affinity towards adrenergic alpha-1B receptors.

A value given as a limit tells only on which side of the number the result lay.

T1 sequence (P34969 whole entry): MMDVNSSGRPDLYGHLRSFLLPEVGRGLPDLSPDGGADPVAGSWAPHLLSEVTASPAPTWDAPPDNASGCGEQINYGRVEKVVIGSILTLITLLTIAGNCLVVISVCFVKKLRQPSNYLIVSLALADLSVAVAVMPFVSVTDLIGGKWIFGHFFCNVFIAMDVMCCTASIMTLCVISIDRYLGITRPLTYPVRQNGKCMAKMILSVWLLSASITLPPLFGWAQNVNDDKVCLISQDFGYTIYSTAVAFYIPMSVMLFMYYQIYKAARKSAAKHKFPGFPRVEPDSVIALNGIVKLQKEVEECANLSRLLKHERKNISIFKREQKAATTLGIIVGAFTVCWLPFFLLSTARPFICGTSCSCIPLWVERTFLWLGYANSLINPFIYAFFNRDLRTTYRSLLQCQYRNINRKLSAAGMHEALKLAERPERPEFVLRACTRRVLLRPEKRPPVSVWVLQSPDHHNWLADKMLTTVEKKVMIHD
5-hydroxytryptamine receptor 2A, sequence (P28223 whole entry): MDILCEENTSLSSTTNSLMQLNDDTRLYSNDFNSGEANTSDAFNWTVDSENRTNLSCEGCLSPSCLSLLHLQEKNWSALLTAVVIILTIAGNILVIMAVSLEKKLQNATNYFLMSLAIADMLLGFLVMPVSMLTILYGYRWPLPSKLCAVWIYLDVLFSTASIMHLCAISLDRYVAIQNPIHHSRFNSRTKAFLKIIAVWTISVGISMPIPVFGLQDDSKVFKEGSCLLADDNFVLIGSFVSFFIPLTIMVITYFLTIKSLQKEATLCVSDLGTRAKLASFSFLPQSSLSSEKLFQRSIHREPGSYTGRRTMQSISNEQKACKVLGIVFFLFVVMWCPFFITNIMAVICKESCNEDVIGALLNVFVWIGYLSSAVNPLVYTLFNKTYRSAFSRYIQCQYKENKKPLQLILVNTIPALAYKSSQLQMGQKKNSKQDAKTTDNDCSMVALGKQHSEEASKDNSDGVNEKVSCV

In turn, `C[C@H]1CCCN(CC[C@H](C)N(C)S(=O)(=O)c2cccc3ccccc23)C1` had a Ki in test [1] greater than 10 µM.

`CC1CCN(CC[C@@H](C)N(C)S(=O)(=O)c2ccc(Cl)c(Cl)c2)CC1` showed a Ki in [1] of 0.0316 µM.

Consider `C[C@@H]1CCCN(CC[C@H](C)N(C)S(=O)(=O)c2cccc3ccccc23)C1`, for which the Ki in test [1] was 1.58 µM.

Take `Cc1cccc(S(=O)(=O)N(C)[C@H](C)CCN2CCC(C)CC2)c1` [SB-258719]: the inhibition constant Ki in test [2] was greater than 7.94 µM; in [3] it was greater than 5.01 µM; in [4], 3.16 µM; in [5] it was greater than 15.8 µM; in test [6] it was greater than 15.8 µM; in test [7], greater than 6.31 µM. Further, the Ki in [8] was greater than 5.01 µM; in test [9], greater than 15.8 µM; in [10], 0.0316 µM; in test [11] it was greater than 15.8 µM; on D(2) dopamine receptor it was 3.98 µM; at D(3) dopamine receptor, 3.98 µM. Also, the Ki in [12] was greater than 15.8 µM.

`CC1CCCN(CCC(C)N(C)S(=O)(=O)c2cccc3ccccc23)C1` (configuration not stated) showed a Ki in test [1] of 0.0631 µM.

The compound `CC1CCN(CC[C@@H](C)N(C)S(=O)(=O)c2ccc(Br)c(Br)c2)CC1` had an inhibition constant Ki in test [1] of 0.02 µM.

Compound `CC1CCN(CC[C@@H](C)N(C)S(=O)(=O)c2cc(Br)c(Br)s2)CC1` showed a Ki in test [1] of 0.0158 µM. This Ki and that of the compound before are within 1.5-fold of each other.

Compound `CC1CCN(CC[C@@H](C)N(C)S(=O)(=O)c2cccc3ccccc23)CC1` showed an inhibition constant Ki in test [1] of 0.0316 µM. Compared with the last compound, the Ki is about 2-fold higher.

`C[C@H]1CCCN(CC[C@@H](C)N(C)S(=O)(=O)c2cccc3ccccc23)C1` showed a Ki in test [1] of 0.631 µM.

For `C[C@@H]1CCCN(CC[C@@H](C)N(C)S(=O)(=O)c2cccc3ccccc23)C1`, the Ki in [1] is 0.126 µM.

A word on the Ki: it is the dissociation constant of the complex between target and ligand, obtained from inhibition or displacement. Low values mean higher affinity, high ones lower affinity.

(Values after ChEMBL document CHEMBL1131479, “(R)-3,N-dimethyl-N-[1-methyl-3-(4-methyl-piperidin-1-yl) propyl]benzenesulfonamide: the first selective 5-HT7 receptor antagonist” (J Med Chem, 1998).)
